In ChEMBL document CHEMBL3259628, “Discovery of novel 2-((pyridin-3-yloxy)methyl)piperazines as α7 nicotinic acetylcholine receptor modulators for the treatment of inflammatory disorders” (J Med Chem, 2014):
The source made the active and inactive calls. No cut-off for these calls is given here.

How the values were obtained:
[1] = target: Acetylcholine receptor; alpha1/beta1/delta/gamma (Homo sapiens) (UniProt P02708+P07510+P11230+Q07001); assay: Inhibition of alpha1beta1gammadelta nAChR (unknown origin) at 10 uM; type: protein-complex assay
Procedure, shortened: (§1)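 Receptor, ion channel and transporter binding panel run at Cerep in duplicate. Percent inhibition measured at 10 μM compound.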

CYP3A4 = CYP3A4 (Homo sapiens, UniProt P08684); assay: Inhibition of CYP3A4 (unknown origin) at 10 uM; type: ADME
Chain of CYP3A4 (P08684 whole entry, canonical isoform): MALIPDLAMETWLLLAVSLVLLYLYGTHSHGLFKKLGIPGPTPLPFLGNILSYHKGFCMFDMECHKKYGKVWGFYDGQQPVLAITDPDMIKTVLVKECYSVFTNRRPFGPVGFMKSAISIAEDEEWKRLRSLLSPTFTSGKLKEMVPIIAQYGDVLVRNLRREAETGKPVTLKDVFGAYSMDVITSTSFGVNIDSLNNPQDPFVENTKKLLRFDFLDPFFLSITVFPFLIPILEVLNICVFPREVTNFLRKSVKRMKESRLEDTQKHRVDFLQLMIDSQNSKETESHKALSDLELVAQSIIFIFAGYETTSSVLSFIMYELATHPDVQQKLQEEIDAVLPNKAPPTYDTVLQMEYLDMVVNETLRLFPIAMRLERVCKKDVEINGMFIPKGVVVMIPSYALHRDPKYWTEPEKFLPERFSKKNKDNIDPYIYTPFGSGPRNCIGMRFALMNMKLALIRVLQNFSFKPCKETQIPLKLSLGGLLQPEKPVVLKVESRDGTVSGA
Procedure, shortened: (§2)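 Each of five Cyp isoforms assayed with single probe substrates rather than a substrate cocktail. Run in duplicate at Cerep. IC50 lines come from a 5-concentration titration curve.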

[2] = target: T1, 5-hydroxytryptamine receptor 3A (Homo sapiens) (UniProt P46098); assay: Inhibition of 5-HT3 receptor (unknown origin) at 10 uM; procedure, shortened: as §1
T1 sequence (whole entry): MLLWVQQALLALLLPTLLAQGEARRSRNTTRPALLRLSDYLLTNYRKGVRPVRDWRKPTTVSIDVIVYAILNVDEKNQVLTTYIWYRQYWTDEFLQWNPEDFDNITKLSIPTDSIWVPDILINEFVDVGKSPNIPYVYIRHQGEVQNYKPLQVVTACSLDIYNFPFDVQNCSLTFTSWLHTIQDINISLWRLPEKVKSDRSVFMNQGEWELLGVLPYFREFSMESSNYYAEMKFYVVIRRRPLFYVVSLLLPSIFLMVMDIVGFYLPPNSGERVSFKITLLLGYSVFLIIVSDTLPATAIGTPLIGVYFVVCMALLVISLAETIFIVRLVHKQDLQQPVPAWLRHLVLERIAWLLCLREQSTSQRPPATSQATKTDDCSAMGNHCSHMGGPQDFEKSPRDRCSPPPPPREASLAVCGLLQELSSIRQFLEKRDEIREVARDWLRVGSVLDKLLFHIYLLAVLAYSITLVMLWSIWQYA

CYP1A2 = target: T2, CYP1A2 (Homo sapiens, UniProt P05177); assay: Inhibition of CYP1A2 (unknown origin) at 10 uM; type: ADME; procedure, shortened: as §2
T2 sequence (P05177 whole entry): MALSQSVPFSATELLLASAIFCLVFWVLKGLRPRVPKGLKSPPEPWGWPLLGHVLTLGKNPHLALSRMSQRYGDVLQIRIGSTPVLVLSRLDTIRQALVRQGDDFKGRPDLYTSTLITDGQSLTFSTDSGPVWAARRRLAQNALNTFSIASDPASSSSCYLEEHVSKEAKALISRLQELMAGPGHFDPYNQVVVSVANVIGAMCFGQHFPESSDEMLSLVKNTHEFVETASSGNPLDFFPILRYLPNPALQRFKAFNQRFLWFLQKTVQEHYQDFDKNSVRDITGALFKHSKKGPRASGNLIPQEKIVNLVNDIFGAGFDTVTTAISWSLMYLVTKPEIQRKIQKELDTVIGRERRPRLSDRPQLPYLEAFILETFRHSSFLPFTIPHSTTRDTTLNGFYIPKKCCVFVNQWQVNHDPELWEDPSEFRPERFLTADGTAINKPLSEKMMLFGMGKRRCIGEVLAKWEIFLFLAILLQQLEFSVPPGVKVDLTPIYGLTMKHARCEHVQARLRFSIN

CYP2D6 = CYP2D6 (Homo sapiens, UniProt P10635); assay: Inhibition of CYP2D6 (unknown origin) at 10 uM; type: ADME; procedure, shortened: as §2
Chain of CYP2D6 (P10635 whole entry): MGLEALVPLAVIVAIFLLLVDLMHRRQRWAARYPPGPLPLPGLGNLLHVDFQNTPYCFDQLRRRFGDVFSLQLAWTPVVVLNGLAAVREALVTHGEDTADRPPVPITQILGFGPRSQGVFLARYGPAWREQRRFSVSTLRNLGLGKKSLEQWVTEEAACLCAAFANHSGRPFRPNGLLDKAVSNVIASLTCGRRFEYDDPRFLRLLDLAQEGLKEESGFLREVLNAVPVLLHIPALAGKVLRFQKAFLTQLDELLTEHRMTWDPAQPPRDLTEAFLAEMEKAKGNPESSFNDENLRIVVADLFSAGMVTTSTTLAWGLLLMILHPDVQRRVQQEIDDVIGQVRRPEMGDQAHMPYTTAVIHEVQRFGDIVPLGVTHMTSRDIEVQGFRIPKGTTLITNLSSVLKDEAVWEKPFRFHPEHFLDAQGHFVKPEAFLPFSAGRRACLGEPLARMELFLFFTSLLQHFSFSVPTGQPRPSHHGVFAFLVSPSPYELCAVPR

[3] = target: Neuronal acetylcholine receptor; alpha4/beta2 (Homo sapiens, UniProt P17787+P43681); assay: Inhibition of human alpha4beta2 nAChR at 10 uM by binding assay
[4] = target: Neuronal acetylcholine receptor subunit alpha-7 (Rattus norvegicus, UniProt Q05941); assay: Inhibition of biotinylated alpha-bungarotoxin binding to alpha7 nAChR in rat PC12 cells by FACS analysis; type: cell-based, PC-12
Chain of Neuronal acetylcholine receptor subunit alpha-7 (Q05941 whole entry): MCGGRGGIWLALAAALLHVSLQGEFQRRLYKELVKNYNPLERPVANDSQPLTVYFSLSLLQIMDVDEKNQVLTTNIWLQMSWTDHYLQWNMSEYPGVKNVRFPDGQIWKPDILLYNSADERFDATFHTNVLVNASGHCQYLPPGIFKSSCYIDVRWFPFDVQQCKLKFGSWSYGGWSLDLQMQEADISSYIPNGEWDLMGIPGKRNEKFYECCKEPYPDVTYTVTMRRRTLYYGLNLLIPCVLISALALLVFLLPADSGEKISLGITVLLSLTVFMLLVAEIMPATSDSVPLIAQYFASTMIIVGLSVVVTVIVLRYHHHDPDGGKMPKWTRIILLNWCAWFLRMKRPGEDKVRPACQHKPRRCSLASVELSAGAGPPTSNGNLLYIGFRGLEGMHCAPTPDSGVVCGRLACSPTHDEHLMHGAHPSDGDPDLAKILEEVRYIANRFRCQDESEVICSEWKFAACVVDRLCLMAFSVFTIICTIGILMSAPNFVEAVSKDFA
Procedure, shortened: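 Rat PC12 cells in binding buffer (PBS, 1.0% FBS, 0.02% sodium azide), 0.1% DMSO; biotinylated α-bungarotoxin 10 nM final, 1 h at room temperature; nonspecific binding defined with 1.5 μM unlabeled toxin. After washing, phycoerythrin-streptavidin 1.0 μg/mL final, 15 min in the dark; read by FACS. Screened at 10 and 1 μM, then eight-point 3-fold dilution IC50; mean of two or more experiments.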

hERG (KCNH2) = hERG (KCNH2) (Homo sapiens, UniProt Q12809); assay: Inhibition of human ERG at 1 uM by whole-cell voltage clamp assay
Chain of hERG (KCNH2) (Q12809 whole entry): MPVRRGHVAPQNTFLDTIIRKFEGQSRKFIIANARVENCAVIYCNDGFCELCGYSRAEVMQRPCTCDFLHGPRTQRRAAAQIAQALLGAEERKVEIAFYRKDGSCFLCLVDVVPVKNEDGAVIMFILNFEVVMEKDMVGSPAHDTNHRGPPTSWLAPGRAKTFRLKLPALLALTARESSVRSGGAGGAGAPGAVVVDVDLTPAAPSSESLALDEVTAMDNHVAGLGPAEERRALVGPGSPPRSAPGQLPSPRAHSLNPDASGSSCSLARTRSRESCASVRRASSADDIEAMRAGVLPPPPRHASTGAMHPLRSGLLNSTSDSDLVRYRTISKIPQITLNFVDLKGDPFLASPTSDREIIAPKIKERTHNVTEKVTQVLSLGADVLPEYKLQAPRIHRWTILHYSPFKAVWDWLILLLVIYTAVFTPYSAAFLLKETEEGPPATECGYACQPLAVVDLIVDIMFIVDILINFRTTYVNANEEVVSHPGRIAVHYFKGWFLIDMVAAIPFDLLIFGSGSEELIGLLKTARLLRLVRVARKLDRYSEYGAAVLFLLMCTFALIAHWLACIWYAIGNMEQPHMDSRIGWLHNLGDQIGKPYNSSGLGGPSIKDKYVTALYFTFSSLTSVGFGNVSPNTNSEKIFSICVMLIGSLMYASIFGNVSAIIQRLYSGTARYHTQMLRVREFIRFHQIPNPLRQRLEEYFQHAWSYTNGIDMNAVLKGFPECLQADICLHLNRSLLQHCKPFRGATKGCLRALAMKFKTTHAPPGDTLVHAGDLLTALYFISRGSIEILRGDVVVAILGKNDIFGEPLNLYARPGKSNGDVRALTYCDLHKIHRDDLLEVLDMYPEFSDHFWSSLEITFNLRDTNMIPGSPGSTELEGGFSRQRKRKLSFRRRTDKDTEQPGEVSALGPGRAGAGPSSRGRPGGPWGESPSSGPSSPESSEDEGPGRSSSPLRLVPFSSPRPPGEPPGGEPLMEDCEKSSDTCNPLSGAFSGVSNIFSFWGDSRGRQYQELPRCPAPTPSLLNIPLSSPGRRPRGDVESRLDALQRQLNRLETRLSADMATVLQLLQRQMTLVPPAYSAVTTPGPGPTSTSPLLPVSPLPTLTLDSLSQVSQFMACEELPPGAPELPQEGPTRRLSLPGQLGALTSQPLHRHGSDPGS

CYP2C9 = CYP2C9 (Homo sapiens, UniProt P11712); assay: Inhibition of CYP2C9 (unknown origin) at 10 uM; type: ADME; procedure, shortened: as §2
Chain of CYP2C9 (P11712 whole entry): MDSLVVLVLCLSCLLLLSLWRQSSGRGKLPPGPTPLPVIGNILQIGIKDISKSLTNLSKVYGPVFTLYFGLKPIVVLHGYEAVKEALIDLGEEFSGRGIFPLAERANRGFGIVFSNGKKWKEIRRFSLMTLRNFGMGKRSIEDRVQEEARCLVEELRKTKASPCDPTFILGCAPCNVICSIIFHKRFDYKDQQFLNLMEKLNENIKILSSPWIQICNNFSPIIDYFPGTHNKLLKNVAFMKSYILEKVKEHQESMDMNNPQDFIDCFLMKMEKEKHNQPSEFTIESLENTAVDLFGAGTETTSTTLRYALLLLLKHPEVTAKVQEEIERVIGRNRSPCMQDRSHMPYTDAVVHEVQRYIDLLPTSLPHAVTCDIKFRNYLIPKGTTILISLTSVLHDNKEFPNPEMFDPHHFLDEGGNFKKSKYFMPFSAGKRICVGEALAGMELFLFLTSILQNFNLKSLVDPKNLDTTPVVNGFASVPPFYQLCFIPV

CYP2C19 = CYP2C19 (Homo sapiens, UniProt P33261); assay: Inhibition of CYP2C19 (unknown origin) at 10 uM; type: ADME; procedure, shortened: as §2
Chain of CYP2C19 (P33261 whole entry): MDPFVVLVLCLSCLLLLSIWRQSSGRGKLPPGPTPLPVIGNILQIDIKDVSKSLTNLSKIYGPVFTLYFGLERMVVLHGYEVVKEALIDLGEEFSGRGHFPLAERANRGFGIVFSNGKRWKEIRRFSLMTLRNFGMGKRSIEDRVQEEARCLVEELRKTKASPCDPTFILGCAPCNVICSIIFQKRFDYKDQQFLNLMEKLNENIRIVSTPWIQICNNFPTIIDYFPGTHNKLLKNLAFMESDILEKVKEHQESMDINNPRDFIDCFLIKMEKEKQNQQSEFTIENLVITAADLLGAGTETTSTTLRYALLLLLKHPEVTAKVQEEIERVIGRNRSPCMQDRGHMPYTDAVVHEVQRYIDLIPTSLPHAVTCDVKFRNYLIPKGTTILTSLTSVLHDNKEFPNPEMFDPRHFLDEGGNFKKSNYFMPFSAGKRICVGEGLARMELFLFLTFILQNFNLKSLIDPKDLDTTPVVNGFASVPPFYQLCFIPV

Mus musculus [5] = assay: (§3) Antiinflammatory activity against ovalbumin-induced allergic lung inflammation BALB/c mouse model assessed as reduction in neutrophils in brochoalveolar lavage fluid at 10 mg/kg, po bid administered on day 29 to 31 post ovalbumin challenge measured 8 hrs post last challenge relative to vehicle-treated control; type: functional, organism-based; design: dose 10 mg/kg; details: Bronchoalveolar lavage
Procedure, shortened: (§4)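 Balb/c mice sensitized with ovalbumin by IP injection on days 1 and 14, then challenged intranasally with 100 μg ovalbumin on days 29, 30 and 31. Compound in saline given orally starting 30 min before each challenge; groups of six mice. Sham groups were saline-sensitized and allergen-challenged. BAL taken 8 h after the last challenge, with differential cell counts on slides.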

Mus musculus [6] = assay: as §3, with “total blood cells” for “neutrophils”; type: functional, organism-based; design: dose 10 mg/kg; procedure, shortened: as §4
Mus musculus [7] = assay: as §3, with “eosinophils” for “neutrophils”; type: functional, organism-based; design: dose 10 mg/kg; procedure, shortened: as §4

Structure (SMILES) | inhibition [1] [%] | inhibition at 10 µM (CYP3A4) [%] | inhibition [2] [%] | inhibition at 10 µM (CYP1A2) [%] | inhibition at 10 µM (CYP2D6) [%] | inhibition [3] [%] | IC50 [4] [nM] | inhibition at 1 µM (hERG (KCNH2)) [%] | inhibition at 10 µM (CYP2C9) [%] | inhibition at 10 µM (CYP2C19) [%] | inhibition (Mus musculus [5]) | inhibition (Mus musculus [6]) | inhibition (Mus musculus [7])
Fc1cc(F)c2nc(N3CCNCC3COc3cccnc3)sc2c1 (racemic) | 12 | 83 | 91 | 67 | 72 | 45 | 19 | 36 | 26 | 70 |  |  | 
COc1ccc(OC(=O)N2CCNCC2COc2cccnc2)cc1 (racemic) | 2 |  | 39 |  |  | 90 | 11 |  |  |  |  |  | 
COc1ccc(NC(=O)N2CCNCC2COc2cccnc2)cc1 (racemic) | -8 | 7 | 23 | 11 | 0 | 33 | 60 | 15 | 14 | 17 | Active | Active | Active
COc1ccc(NC(=O)N2CCNCC2COc2cccnc2)cc1Cl (racemic) | 17 | 66 | 40 | 20 | 25 | 23 | 45 | 17 | 10 | 47 |  |  | 
Cc1cc(NC(=O)N2CCNCC2COc2cccnc2)ccc1Br (racemic) | 23 | 80 | 80 | 48 | 85 | 15 | 14 | 27 | 21 | 51 |  |  | 
O=C(Nc1ccc(Br)cc1F)N1CCNCC1COc1cccnc1 (racemic) | 7 | 58 | 47 | 13 | 41 | 30 | 42 | 18 | 7 | 32 |  |  | 
O=C(c1ccccc1)c1ccc(NC(=O)N2CCNCC2COc2cccnc2)cc1 (racemic) | 10 | 23 | 16 | 16 | 7 | 18 | 41 | 40 | 62 | 49 |  |  | 
